Measurements of several laboratories.
Lines come from different studies, so protocols differ.
ABCB11: Bile salt export pump (ABCB11, Homo sapiens, UniProt O95342)
KCNH2: Voltage-gated inwardly rectifying potassium channel KCNH2 (KCNH2, Homo sapiens, UniProt Q12809)

Structure (SMILES) | target or system | test | test system | setting | measurement | result
CC(C)n1ncc2c(C(=O)NCC3(C)CNC3)cc(C3CC3)nc21 | RD | cell growth or viability, neutral red | – | – | CC50 | > 100 µM
O=C(COc1ccc(Cl)cc1)NC12CC(c3nnc([C@H]4C[C@@H](OC(F)(F)F)C4)o3)(C1)C2 | – | – | human, plasma | oral, 800 mg, single dose, fasted, healthy volunteers | Tmax | 36 h
O=C(O)COc1cccc(-c2nc(Nc3ccc4[nH]ncc4c3)c3ccccc3n2)c1 | ABCB11 | transporter uptake, inhibitor, radiometric | – | – | IC50 | 48.2 µM
COc1nc(-c2cccc(-c3ccccc3)c2C)ccc1CNCCNC(=O)CCCCCCCCCCC(=O)N1CCN(CCNC(=O)c2cc3c(=O)n4cccc(C)c4nc3n(CCc3cccs3)c2=N)CC1 | – | – | male Sprague-Dawley rat, plasma | intraperitoneal, 4 mg/kg | MRT(0-inf) | 7.2 h
NC(=O)c1ncn([C@@H]2O[C@H](CO)[C@@H](O)[C@H]2O)n1 | RD | cell growth or viability, MTT | – | – | CC50 | 104 µM
COc1cccc(OC)c1-c1cc(C(=O)NC2(C(=O)O)C3CC4CC(C3)CC2C4)nn1-c1ccc(C(=O)N(C)CCCN(C)CCCN(C)C(=O)CN2CCN(CC(=O)[O-])CCN(CC(=O)[O-])CCN(CC(=O)[O-])CC2)cc1C(C)C.[177Lu+3] (centres unmarked) | HT-29 | – | stomach | 7 days, tumour-bearing | tracer uptake | 0.09 %ID/g
CCOC(=O)C1=C(CN2CCC[C@@H]2C(=O)Nc2ccc(B(O)O)cc2)NC(c2nccs2)=N[C@H]1c1ccc(F)cc1Br | KCNH2 | ion current, inhibitor, patch clamp | HEK293 | 30 µM, pH 7.4 | inhibition | 83%
NC/C(=C\F)COc1cccc(Cn2c(=S)[nH]c(=O)c3[nH]cnc32)c1 | ABCB11 | transporter uptake, inhibitor, radiometric | – | 30 µM | inhibition | < 50%
Cn1c(=O)c2[nH]cnc2n(C)c1=O | – | – | male Sprague-Dawley rat, plasma | intravenous, 11.25 mg/kg | MRT(0-inf) | 6.51 h
COc1ccc2c(c1)CN(C(=O)CCN1CCC(Cc3ccccc3)CC1)CC[S@@+]2[O-] | – | – | male human, plasma | intravenous, 0.6 mg/kg, healthy volunteers | Tmax | 0 h
CC(=O)N1CCC(C(=O)N2CCN3C(=O)c4cc(-c5ccccc5)ccc4NC(=O)C3C2)CC1 (centres unmarked) | KCNH2 | ion current, inhibitor, patch clamp | HEK293 | 100 µM | inhibition | 56.8%
COc1cc(N)c(Cl)cc1C(=O)NC1CCN(CCCOc2ccc(F)cc2)CC1OC (centres unmarked) | KCNH2 | ion current, inhibitor, patch clamp | HEK293 | 10 nM, pH 7.4 | inhibition | 39%
N[C@H]1C(O)O[C@H](CO)[C@@H](O)[C@@H]1O (some centres unmarked) | Caco-2 | cell growth or viability, CCK-8 | – | 50 mM | viability | 97.9%
CC(C)n1cc(C#N)c2cc(-n3cc(C(=O)O)cn3)ccc21 | – | – | human, plasma | oral, 100 mg, single dose, fasted, healthy volunteers | Tmax | 2.99 h
C[C@H]1Oc2cc(cnc2N)-c2c(nn(C)c2C#N)CN(C)C(=O)c2ccc(F)cc21 | – | – | Sprague-Dawley rat, plasma | intravenous, 1 mg/kg, single dose | MRT(0-inf) | 4.96 h
O=C(Cn1ccnc1[N+](=O)[O-])NCc1ccccc1 | LLC-MK2 | cell growth or viability | – | – | CC50 | 257 µg/mL
CN1C[C@H](COc2nccc3c(NCc4ccco4)cc(Cl)nc23)OC1=O | KCNH2 | ion current, inhibitor | HEK293 | 1 µM | inhibition | 8.8%
